The target in one test is P2Y purinoceptor 12 (Homo sapiens, UniProt Q9H244). The test is described as follows: Displacement of [33P]ADP from human recombinant P2Y12 receptor expressed in CHO cells. The test is classed as cell-based. The essentials:
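Washed membranes from CHO cells expressing synthetic human P2Y12, incubated 1 h at room temperature with 0.2 nM 33P-MeSADP in 50 mM Tris/100 mM NaCl/1 mM EDTA. Compound was tested as a 7-point 3-fold series in triplicate. Nonspecific binding was defined with 300 nM 2-MeSADP, followed by filtration.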

Test [1] in a line: Antiplatelet aggregation activity against adenosine diphosphate-induced human platelet rich plasma assessed as inhibition of platelet aggregation by turbidimetric method. The test is classed as functional. The following applies: Homo sapiens, Platelet, Plasma. The essentials: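 Human PRP, prepared by two-step centrifugation and adjusted to 330 000 platelets/μL with PPP. Compound was preincubated 5 min at 37 °C in 0.5% DMSO, then 20 μM ADP was added. OD626 was read kinetically for 15 min at 37 °C with mixing between reads.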

For another test, the system named is Platelet. The test is described as follows: Relative potency, ratio of IC50 for drug to IC50 for AZD-6140 for platelet aggregation in human platelet rich plasma. The test is classed as functional.

Sequence of P2Y purinoceptor 12 (Q9H244 whole entry): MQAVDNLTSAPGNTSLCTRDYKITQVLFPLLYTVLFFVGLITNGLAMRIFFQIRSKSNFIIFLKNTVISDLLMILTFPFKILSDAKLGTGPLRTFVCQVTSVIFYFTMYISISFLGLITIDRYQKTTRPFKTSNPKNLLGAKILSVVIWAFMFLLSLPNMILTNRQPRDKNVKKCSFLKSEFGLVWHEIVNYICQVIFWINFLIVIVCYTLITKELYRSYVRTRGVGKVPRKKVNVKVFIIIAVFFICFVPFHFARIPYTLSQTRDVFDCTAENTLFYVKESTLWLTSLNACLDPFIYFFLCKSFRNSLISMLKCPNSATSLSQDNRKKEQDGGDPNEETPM

Regarding `CCCCCOC(=O)N1CCN(C(=O)[C@H](CCC(=O)O)NC(=O)c2cc(OCC3CCN(C(C)=O)CC3)cc(-c3ccccc3)n2)CC1`, on P2Y purinoceptor 12, the Ki amounted to 0.0013 µM. In addition, the IC50 in test [1] was found to be 1.3 µM. Further, the “Ratio IC50” value in the test with Platelet is 1.8.

Regarding `CCCCOC(=O)N1CCN(C(=O)[C@H](CCC(=O)O)NC(=O)c2cc(OC(=O)N(C)C3CCOC3)cc(-c3ccccc3)n2)CC1` (stereo partly specified), on P2Y purinoceptor 12, the Ki turned out to be 0.0018 µM. Besides, the IC50 in test [1] is 0.52 µM. Also, the “Ratio IC50” value in the test on Platelet came out at 0.63.

`CCCCOC(=O)N1CCN(C(=O)[C@H](CCC(=O)O)NC(=O)c2cc(N3CCC(N(C)C)CC3)cc(-c3ccccc3)n2)CC1`: on P2Y purinoceptor 12, the Ki is 0.005 µM. Also, the IC50 in test [1] turned out to be 1.9 µM. The “Ratio IC50” value in the test with Platelet was 1.4.

For `CCCCCOC(=O)N1CCN(C(=O)[C@H](CCC(=O)O)NC(=O)c2cc(C(=O)N(C)CC)cc(-c3ccccc3)n2)CC1`, the Ki on P2Y purinoceptor 12 stood at 0.0026 µM. In addition, the IC50 in test [1] came to 0.58 µM. For the same molecule, the “Ratio IC50” value with Platelet was found to be 1.3.

With `CCCCOC(=O)N1CCN(C(=O)[C@H](CCC(=O)O)NC(=O)c2cc(N3CCOCC3)cc(-c3ccccc3)n2)CC1`, on P2Y purinoceptor 12, the Ki amounted to 0.0033 µM. Further, in test [1], the 50% inhibitory concentration (IC50) was found to be 7.2 µM. Also, the “Ratio IC50” value in the test with Platelet was found to be 11.

For the molecule `CCCCCOC(=O)N1CCN(C(=O)[C@H](CCC(=O)O)NC(=O)c2cc(NC(=O)N3CCN(C)CC3)cc(-c3ccccc3)n2)CC1`, the Ki on P2Y purinoceptor 12 came to 0.0032 µM. Moreover, in test [1], the half-maximal inhibitory concentration (IC50) turned out to be 11 µM. Besides, in the test with Platelet, the “Ratio IC50” value amounted to 7.2.

On to `CCCCOC(=O)N1CCN(C(=O)[C@H](CCC(=O)O)NC(=O)c2cc(OC3CCN(C(C)C)CC3)cc(-c3ccccc3)n2)CC1`, for which, on P2Y purinoceptor 12, the Ki was found to be 0.01 µM. Also, the IC50 in test [1] amounted to 0.88 µM. Further, the “Ratio IC50” value in the test on Platelet is 0.75.

Take `CCCCCOC(=O)N1CCN(C(=O)[C@H](CCC(=O)O)NC(=O)c2cc(C(=O)N(C)CCCC)cc(-c3ccccc3)n2)CC1`: the Ki at P2Y purinoceptor 12 came out at 0.0058 µM. Besides, the IC50 in test [1] worked out at 1.8 µM. In addition, the “Ratio IC50” value in the test on Platelet is recorded as 3.3.

`CCCCCOC(=O)N1CCN(C(=O)[C@H](CCC(=O)O)NC(=O)c2cc(C(=O)NC)cc(-c3ccccc3)n2)CC1`: the Ki on P2Y purinoceptor 12 amounted to 0.01 µM. In test [1], the IC50 came out at 6.8 µM. For the same molecule, the “Ratio IC50” value in the test on Platelet came to 9.7.

Consider `CCCCOC(=O)N1CCN(C(=O)[C@H](CCC(=O)O)NC(=O)c2cc(OCC3CCN(C(=O)COC)CC3)cc(-c3ccccc3)n2)CC1`, for which, on P2Y purinoceptor 12, the Ki stood at 0.0026 µM. Further, in test [1], the IC50 was determined as 1.5 µM. In addition, the “Ratio IC50” value with Platelet is given as 1.4.

Take `CCCCCCOC(=O)N1CCN(C(=O)[C@H](CCC(=O)O)NC(=O)c2cc(OCCCC)cc(-c3ccccc3)n2)CC1`: the Ki on P2Y purinoceptor 12 came out at 0.089 µM. Besides, the IC50 in test [1] stood at 97 µM. Further, in the test with Platelet, the “Ratio IC50” value is 65.

Take `CCOC(=O)N1CCN(C(=O)[C@H](CCC(=O)O)NC(=O)c2cc(NCCO)cc(-c3ccccc3)n2)CC1`: the Ki on P2Y purinoceptor 12 was 0.117 µM. The IC50 in test [1] was 12 µM. Also, in the test on Platelet, the “Ratio IC50” value is on record as 14.

In the case of `CCCCCOC(=O)N1CCN(C(=O)[C@H](CCC(=O)O)NC(=O)c2cc(NC(=O)OCC)cc(-c3ccccc3)n2)CC1`, the Ki on P2Y purinoceptor 12 is 0.011 µM. Moreover, in test [1], the IC50 was 9.3 µM. The “Ratio IC50” value in the test on Platelet stood at 15.

As for `CCCCCOC(=O)N1CCN(C(=O)[C@H](CCC(=O)O)NC(=O)c2cc(CCCCO)cc(-c3ccccc3)n2)CC1`, on P2Y purinoceptor 12, the Ki came to 0.0036 µM. Also, the IC50 in test [1] came to 3.2 µM. Further, the “Ratio IC50” value in the test with Platelet amounted to 4.2.

With `CCCCOC(=O)N1CCN(C(=O)[C@H](CCC(=O)O)NC(=O)c2cc(OC3CCCNC3)cc(-c3ccccc3)n2)CC1` (stereo partly specified), on P2Y purinoceptor 12, the inhibition constant (Ki) was determined as 0.0069 µM. Also, the IC50 in test [1] stood at 3.9 µM. Further, in the test on Platelet, the “Ratio IC50” value was determined as 1.8.

Turning to `CCCCCOC(=O)N1CCN(C(=O)[C@H](CCC(=O)O)NC(=O)c2cc(NCCC)cc(-c3ccccc3)n2)CC1`, the Ki on P2Y purinoceptor 12 worked out at 0.012 µM. For the same molecule, the IC50 in test [1] came out at 13 µM. Moreover, in the test with Platelet, the “Ratio IC50” value worked out at 14.

For the molecule `CCCCOC(=O)N1CCN(C(=O)[C@H](CCC(=O)O)NC(=O)c2cc(N3CCC(N4CCCC4)CC3)cc(-c3ccccc3)n2)CC1`, the Ki on P2Y purinoceptor 12 stood at 0.064 µM. In addition, the IC50 in test [1] was 0.56 µM. In addition, in the test with Platelet, the “Ratio IC50” value was 1.7.
